Jurkat viability – cytotoxic compounds reducing Jurkat cell viability. inhibition, % at 4 µM. 56,000 tested, 1.2% active. Jurkat E6.1 viability, ATP luminescence, 48 h;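 active = inhibition above the mean inhibition of all tested compounds plus 3 SD, cut at about 28% in these data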
D1 mod – allosterically modulates the human D1 dopamine receptor | B-score at 10 µM | AID 641 | P21728 | HEK293 D1, CRE-luciferase, dopamine EC30 potentiation; actives deviate in either direction | 58,000 tested, 5.9% active;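 active = luminescence count or its row- and column-corrected plate score outside the 99.7% band of the plate's sample wells, on either side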
Target sequence (P21728 whole entry, looked up): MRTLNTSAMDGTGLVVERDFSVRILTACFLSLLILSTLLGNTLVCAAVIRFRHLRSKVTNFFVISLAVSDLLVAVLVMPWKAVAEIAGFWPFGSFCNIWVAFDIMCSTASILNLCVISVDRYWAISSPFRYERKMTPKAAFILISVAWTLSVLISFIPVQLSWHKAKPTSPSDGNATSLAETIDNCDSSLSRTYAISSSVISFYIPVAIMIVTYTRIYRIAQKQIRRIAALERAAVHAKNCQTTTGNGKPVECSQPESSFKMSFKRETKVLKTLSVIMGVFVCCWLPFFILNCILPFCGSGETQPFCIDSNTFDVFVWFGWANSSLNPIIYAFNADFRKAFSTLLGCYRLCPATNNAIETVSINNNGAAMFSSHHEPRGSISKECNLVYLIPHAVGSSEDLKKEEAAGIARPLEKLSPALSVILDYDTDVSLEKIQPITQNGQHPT
M1 agonist – activates the M1 muscarinic receptor; CHO-M1 cells, Fluo-4 calcium fluorescence, agonist mode; hits give high values; B-score at 10 µM; 64,000 tested, 3% active;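 active = fluorescence rise, raw or as B-score row- and column-corrected plate score, outside the 99.7% band of its plate's samples, either direction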
HEK293 NFkB inh – inhibitors of the PMA/ionomycin-induced NF-kB reporter in HEK293 cells. 62,000 tested, 0.21% active. inhibition, % at 3 µM. HEK-293 NF-kB luciferase reporter, luminescence;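 active = inhibition above the mean of all tested compounds plus 3 SD, cut at about 40% in these data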
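System – HEK-293 cells with stable firefly luciferase reporter driven by four HIV NF-kB elements · Doses – one dose, 3 µM · Schedule – 1 h compound pre-incubation, 16 h PMA/ionomycin at 37 °C · Technique – luminescence from luciferase substrate reagent · Measure – percent inhibition normalized per plate to DMSO and reference-inhibitor controls · Replicates – tested once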
mHtt clearance – mutant huntingtin protein clearance | HeLa Exon1htt(103Q)mCFP, aggregate imaging; zero = plate's median compound well | inhibition, % at 1.5 µM | 47,000 tested, 0.42% active | AID 853;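 active = inhibition of aggregate fluorescence above about 70%, also judged a hit by eye on the cell image, limit read from the data, passing the limit was not always enough; inconclusive = no rule stated for this call; inactive = not judged a hit on image review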;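 note: cells exposed to compound for three days before fixation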
M1 antagonist – antagonists of rat M1 muscarinic receptor; CHO-M1 cells, Fluo-4 calcium, ACh EC80 antagonist mode; hits give low values; B-score at 10 µM; P08482; AID 628; 64,000 tested, 3.4% active;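 active = calcium fluorescence response, raw or row-and-column corrected B-score, differing from the plate sample mean either way at a set confidence level, mostly lower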
M1 agonist conf – rat M1 muscarinic agonism, confirmation | shares compounds with M1 agonist | CHO-M1 cells, Fluo-4 calcium fluorescence, agonist mode; actives lie on both sides | fluorescence change (max-min) at 10 µM | 1,700 tested, 19% active | AID 1488;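 active = fluorescence change differs from the solvent-only DMSO control mean at a set confidence level in both duplicate runs; inconclusive = differs from solvent-only control mean in just one of two runs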;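 note: an EC20 dose of acetylcholine follows compound addition during the same imaging run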
M4 ag counter – counter-screen for M1 agonists: activity at rat M4 receptor | shares compounds with M1 agonist | CHO M4/Gqi5 cells, Fluo-4 calcium fluorescence, agonist mode; actives lie on both sides | fluorescence change (max-min) at 10 µM | 1,700 tested, 9% active | AID 1741;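 active = fluorescence change differing from the plate's solvent-only control wells at 99.7% confidence in both duplicates, whether higher or lower; inconclusive = differs from solvent controls in only one of two duplicates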
Each line names hits and unclear results; the compound was inactive in the other large screens (follow-up assays come after a bar, where shown). A selection: hits, their analogues and other compounds. The true share with any hit is near 9.5%.

CC12C(=O)N(CCC(=O)O)C(=O)C1C1C=CC2C1 (centres undefined)	none (no result: mHtt clearance)
O=C(NC1CCCC1)c1ccc(CSCc2ccccc2F)o1	none (no result: Jurkat viability, D1 mod, M1 agonist, HEK293 NFkB inh, M1 antagonist)
Cc1cccc(N2CCN(C(=O)C3CCN(S(=O)(=O)c4cccc5nsnc45)CC3)CC2C)c1 (centres undefined)	M1 agonist 16 | M1 agonist conf -33 | M4 ag counter inactive
CCOC(=O)C1=C(O)CSC1=Nc1ccc(Cl)cc1	M1 agonist 3.75 (no result: mHtt clearance) | M1 agonist conf inconclusive | M4 ag counter inconclusive
COc1cccc(C(=O)OCn2nnc3ccccc3c2=O)c1	M1 agonist 2.2 (no result: Jurkat viability) | M1 agonist conf inactive | M4 ag counter inactive
CCOC(=O)N1CCC(N2C(=O)c3ccc(C(=O)NC4CCCCCC4)cc3C2=O)CC1	none (no result: mHtt clearance)
O=C(Cn1[nH]c(=O)c2ccccc2c1=O)Nc1ccc2c(c1)CCC2	none (no result: D1 mod, mHtt clearance)
CCCN1CC=C2C(C#N)=C(N)C(C#N)(C#N)C(c3cccc(OC)c3OC)C2C1 (centres undefined)	M1 agonist 89.4 (no result: mHtt clearance) | M1 agonist conf 666 | M4 ag counter 628
O=C1CC(NCc2ccc3c(c2)OCO3)C(=O)N1Cc1ccc2c(c1)OCO2 (centres undefined)	none (no result: Jurkat viability, HEK293 NFkB inh)
Cc1ccc2[nH]c3c(NCc4ccco4)ncnc3c2c1	Jurkat viability 36.9, D1 mod -3.64, M1 agonist 8.49 | M1 agonist conf inactive | M4 ag counter inactive
CCOc1c(Br)ccc2c1sc1nc[nH]c(=O)c12	none
Cc1c(C(=O)Nc2cccc(Cl)c2)oc2ccc(S(=O)(=O)N3CCC4(CC3)OCCO4)cc12	M1 agonist 3.6 (no result: Jurkat viability) | M1 agonist conf inactive | M4 ag counter inactive
CC(C)CCn1c(SCC(=O)OCn2nnc3ccccc3c2=O)nc2ccccc2c1=O	M1 agonist 3.7 | M1 agonist conf inactive | M4 ag counter inactive
CCOc1ccccc1Oc1c(C)oc2c(CN3CCN(CCO)CC3)c(O)ccc2c1=O	none (no result: D1 mod)
O=c1c2ccccc2c(/C=N/n2cnnc2)c(O)n1-c1ccccc1F	M1 agonist 55 (no result: mHtt clearance) | M1 agonist conf 350 | M4 ag counter 698
CCOC(=O)CSc1nnc(-c2ccco2)n1-c1ccccc1	none
CCC(C)NC(=O)CNC(=O)Cn1c(C)cc2ccccc2c1=O (centres undefined)	none (no result: Jurkat viability, mHtt clearance)
NC(=S)NNc1cc(Cl)cc(Cl)c1	none (no result: Jurkat viability, D1 mod, M1 agonist, HEK293 NFkB inh, M1 antagonist)
O=C(Nc1ccc2c(c1)OCO2)C1Cc2ccccc2CN1S(=O)(=O)c1cccs1 (centres undefined)	M1 agonist 5.5 (no result: D1 mod) | M1 agonist conf inactive | M4 ag counter inactive
O=C(O)c1ccc(CSCc2ccccc2F)o1	M1 agonist 6.8 | M1 agonist conf inactive | M4 ag counter inactive
O=C1CN(C(=O)c2ccc(Br)o2)C(c2ccc(F)cc2)c2cc(Cl)ccc2N1 (centres undefined)	M1 agonist 2.8 (no result: mHtt clearance) | M1 agonist conf inactive | M4 ag counter inconclusive
COc1ccc(S(=O)(=O)N2Cc3ccccc3CC2C(=O)Nc2ccc(O)cc2)cc1OC (centres undefined)	M1 agonist 4 | M1 agonist conf inactive | M4 ag counter inactive
CCOc1ccc2nc(NC(=O)CS(=O)(=O)c3ccccc3)sc2c1	M1 agonist 2.2 | M1 agonist conf inactive | M4 ag counter inactive
COc1cc(/C=C/C(=O)CC(=O)/C=C/c2ccc(O)c(OC)c2)ccc1O	M1 agonist 164 (no result: Jurkat viability, HEK293 NFkB inh, mHtt clearance) | M1 agonist conf 367 | M4 ag counter 401
CCN1CC=C2C(C#N)=C(N)C(C#N)(C#N)C(CCc3ccccc3)C2C1 (centres undefined)	M1 agonist 32.2, M1 antagonist -2.47 | M1 agonist conf 247 | M4 ag counter inconclusive
O=C(CSCc1c(Cl)cccc1Cl)NCc1ccco1	none (no result: Jurkat viability, D1 mod, M1 agonist, HEK293 NFkB inh, M1 antagonist)
Cc1nn(C/C(C#N)=N\O)c(C)[n+]1N	none (no result: mHtt clearance)
O=C(CSCc1nc2ccccc2[nH]1)N1CCN(c2cccc(Cl)c2)CC1	M1 agonist 7.96 | M1 agonist conf inactive | M4 ag counter inactive
N#CC1=C(N)c2ccccc2CC12CCCCC2	none (no result: Jurkat viability, D1 mod, M1 agonist, HEK293 NFkB inh, M1 antagonist)
CC(O)c1n(C)c(Cl)c[n+]1C (centres undefined)	none (no result: Jurkat viability, HEK293 NFkB inh, mHtt clearance)
CCOC(=O)C1=C(CS(=O)(=O)c2ccc(F)c(C)c2)NC(=O)NC1c1ccc(O)c(O)c1 (centres undefined)	none (no result: mHtt clearance)
CC(=O)C(=Nc1ccc(Cl)cc1Cl)NNc1cccc(Cl)c1	none (no result: Jurkat viability, D1 mod, M1 agonist, HEK293 NFkB inh, M1 antagonist)
Cn1c(N2CCN(c3ccccn3)CC2)nc2c1c(=O)n(Cc1ccccc1Cl)c(=O)n2C	none (no result: Jurkat viability, D1 mod, HEK293 NFkB inh)
CC(=O)c1cc2c(cc1NC(=O)Nc1cccc(Cl)c1)OCCO2	M1 agonist 19.1 (no result: D1 mod, mHtt clearance) | M1 agonist conf inactive | M4 ag counter inactive
O=c1[nH]c2cc3c(cc2cc1C(c1nnnn1C1CCCCC1)N1CCSCC1)OCCO3 (centres undefined)	none (no result: mHtt clearance)
CCOC(=O)C(CC)n1cnc2c(cnn2-c2ccc(Cl)cc2)c1=O (centres undefined)	M1 agonist 55, M1 antagonist -6.2 (no result: D1 mod, mHtt clearance) | M1 agonist conf inactive | M4 ag counter inactive
Clc1ccc2c(Cl)c(-c3nnc(-c4ccccc4)o3)sc2c1	none (no result: Jurkat viability, D1 mod, M1 agonist, HEK293 NFkB inh, M1 antagonist)
COC(=O)CNc1c(-c2ccccn2)nc2ccc(Br)cn12	M1 agonist 5.1 (no result: Jurkat viability) | M1 agonist conf inactive | M4 ag counter inactive
CC(C)CC(=O)N1CCN(S(=O)(=O)c2ccc(F)cc2)CC1	none
CCN(CC)CC#CC(C)OCOCC#CCOC (centres undefined)	M1 agonist -4.07 | M1 agonist conf inconclusive | M4 ag counter inactive
Clc1ccc(-c2nc3ccccc3n2OCc2ccccc2)cc1	none (no result: Jurkat viability, D1 mod, M1 agonist, HEK293 NFkB inh, M1 antagonist)
N#CC(c1nc2ccccc2nc1N1CCCC1)S(=O)(=O)c1ccccc1 (centres undefined)	M1 agonist 4 (no result: Jurkat viability, D1 mod, mHtt clearance) | M1 agonist conf inactive | M4 ag counter inactive
CCN(CC)CCOC(=O)C1(c2ccccc2)CCCC1	none (no result: Jurkat viability, D1 mod, M1 agonist, HEK293 NFkB inh, M1 antagonist)
CCOc1ccc2oc(-c3ccccc3)c(C(=O)N3CCN(CCO)CC3)c2c1	M1 agonist 4.17 | M1 agonist conf inactive | M4 ag counter inconclusive
Cc1ccc(N2CC(C(=O)OCc3ccccc3)CC2=O)cc1 (centres undefined)	none
N#C/C(C(N)=O)=c1/ccc2c(c1)N1C3=C(CCCC3)CC3CCCCC31N=2 (centres undefined)	M1 agonist 5.2 | M1 agonist conf inactive | M4 ag counter inactive
COc1cc(C(=O)Nc2nccs2)c(Br)c(OC)c1OC	M1 agonist 2.9 | M1 agonist conf inactive | M4 ag counter inactive
COc1ccc(OC)c(N=C2C(=O)Nc3ccccc32)c1	none (no result: mHtt clearance)
COc1ccc(S(=O)(=O)C(C#N)c2nc3ccccc3nc2N2CCCCC2)cc1 (centres undefined)	none (no result: Jurkat viability, D1 mod)
O=C1CC(N2CCN(c3ccc(O)cc3)CC2)C(=O)N1Cc1cccs1 (centres undefined)	none (no result: mHtt clearance)
